The list is not random: actives were taken first. Their share in the collection is about 3.5%.
RGS4 pot – potentiators or activators of RGS4; HEK293 M3R/inducible RGS4, carbachol calcium flux Fluo4; hits give low values; 310,000 compounds, 0.92% hits; B-score at 10 µM;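 active means B-score of the integrated calcium signal more than 4 SD below the library mean, with starting fluorescence not abnormally high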;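 further: negative B-score means reduced calcium response which marks RGS4 activation or potentiation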
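Also added: carbachol at ECmax as muscarinic agonist stimulus; Assay system: HEK293 cells with stable M3R and inducible RGS4; Timing: overnight RGS4 induction, 30 min dye load 37 °C, 20 min compound RT; Measured by: Fluo4-AM (2 µM) calcium-flux fluorescence, kinetic read.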
RGS4 block – inhibitors of human RGS4; 310,000 compounds, 0.45% hits; B-score at 10 µM; HEK293 M3R/RGS4 inducible, Fluo-4 calcium flux; hits give high values; triggered by carbachol at its EC20; AID 463165; P49798;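 active means B-score, a plate-corrected calcium signal, over three deviations above library mean, with baseline fluorescence within five deviations of library mean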;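 further: RGS4 expression induced by doxycycline in cells with stable M3 receptor; B-score is computed from the integrated fluorescence ratio over baseline after carbachol; higher B-score means a larger calcium signal and so more RGS4 inhibition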
Target sequence (P49798 whole entry, looked up): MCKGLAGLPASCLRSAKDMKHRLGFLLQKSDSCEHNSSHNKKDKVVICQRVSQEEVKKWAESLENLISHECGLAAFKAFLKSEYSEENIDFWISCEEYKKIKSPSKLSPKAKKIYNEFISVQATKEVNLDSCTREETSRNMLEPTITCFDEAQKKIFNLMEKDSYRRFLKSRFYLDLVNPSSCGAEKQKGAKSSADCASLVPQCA
MrgX1 antagonist – antagonists of human MrgX1 receptor | Q96LB2 | MRGX1-HEK293 calcium flux, Fluo-4, BAM8-22 antagonism; hits give low values | B-score at 10 µM | 310,000 compounds, 1.3% hits;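 active means calcium-response B-score plate-corrected more than 3 library SD below zero, starting fluorescence within 5 deviations, no agonist response on first addition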;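 further: peak minus trough fluorescence over baseline after final BAM8-22 challenge near maximal dose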
Target sequence (Q96LB2 whole entry, looked up): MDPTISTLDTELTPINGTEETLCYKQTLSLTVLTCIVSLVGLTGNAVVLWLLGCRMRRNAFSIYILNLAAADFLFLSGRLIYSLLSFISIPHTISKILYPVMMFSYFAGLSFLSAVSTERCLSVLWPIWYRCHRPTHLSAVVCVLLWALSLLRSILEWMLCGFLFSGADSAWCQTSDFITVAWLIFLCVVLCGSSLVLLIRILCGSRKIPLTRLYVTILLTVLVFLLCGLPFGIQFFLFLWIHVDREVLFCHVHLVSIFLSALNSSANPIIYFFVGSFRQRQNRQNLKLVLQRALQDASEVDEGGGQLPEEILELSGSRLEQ
MrgX1 allo act – allosterically activates human MrgX1 receptor signaling | MrgX1-HEK293, Fluo-4 calcium flux, FDSS; hits give high values | B-score at 10 µM | 310,000 compounds, 0.63% hits;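 active means plate-corrected calcium response at least 3 library SD above typical, normal starting fluorescence, not activating the receptor alone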;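 further: compound read alongside a low EC10 to EC30 dose of BAM8-22 agonist; peak minus trough fluorescence over baseline measured at the second addition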
MrgX1 ag – activates human MrgX1 receptor signaling | Q96LB2 | MrgX1-HEK293 cells, Fluo-4 calcium fluorescence, agonist mode; hits give high values | B-score at 10 µM | 310,000 compounds, 0.44% hits | AID 588627;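 active means calcium response B-score plate-corrected fluorescence ratio at least 3 library SD, with starting fluorescence B-score inside 5 SD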
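Assay system: MrgX1-expressing HEK293 cells / Amount: fifteen thousand cells per well / Doses: test compound in the initial addition of three / Timing: cells plated overnight, dye loaded 0.5 h 37 °C, 0.5 h room temperature / Technique: kinetic calcium dye fluorescence, Fluo-4 NW / Control set: positive and negative controls per plate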
MrgX1 PAM conf – confirmation of human MrgX1 receptor positive allosteric modulators; 1,200 compounds, 13% hits; activation (ratio percentage), % at 10 µM; shares compounds with MrgX1 allo act; AID 602413; MrgX1-HEK293, Fluo-4 calcium fluorescence, FDSS;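 active means ratio at least 3 SD above the weak peptide control, stable starting fluorescence, no direct agonism earlier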;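 further: compound followed by low BAM8-22 agonist challenge near EC20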
HEK293 Ca flux – MrgX1 antagonist counter-screen hit in parental HEK293 cells; 4,000 compounds, 2% hits; Fluo-4 calcium fluorescence, FDSS; fluorescence ratio F(max-min)/F0 at 10 µM; shares compounds with MrgX1 antagonist;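 active means duplicate-averaged calcium fluorescence ratio at least three times the standard deviation of buffer wells, a nonspecific response in parental cells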
HEK293 Ca counter – MrgX1 allosteric activator counter-screen hit in parental HEK293 cells. shares compounds with MrgX1 antagonist. parental HEK293 calcium flux, Fluo-4 fluorescence ratio; hits give high values. fluorescence ratio F(max-min)/F0 at 10 µM. 4,000 compounds, 0.4% hits. AID 624114;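 active means calcium fluorescence ratio, averaged over duplicates, at least 3 SD of the buffer-well ratio, meaning a nonspecific response in receptor-free cells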;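 further: untransfected parental HEK293 lacking MrgX1 used as counterscreen for MrgX1 allosteric activators; fluorescence change taken during the second addition on a kinetic imager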
HEK293 Ca cntr2 – activity in parental HEK293 cells lacking MrgX1 receptor | AID 624115 | 4,000 compounds, 8.7% hits | Fluo-4 calcium fluorescence (FDSS); hits give high values | fluorescence ratio F(max-min)/F0 at 10 µM | shares compounds with MrgX1 antagonist;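 active means calcium fluorescence ratio at least three times the spread of buffer wells, meaning a non-specific response in parental cells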
* = called active by the depositor; i = inactive; . = not tested or not shown.

SMILES | RGS4 pot | RGS4 block | MrgX1 antagonist | MrgX1 allo act | MrgX1 ag | MrgX1 PAM conf | HEK293 Ca flux | HEK293 Ca counter | HEK293 Ca cntr2
O=C(NCc1ccc(F)cc1)C1CCCN(S(=O)(=O)c2ccc(-n3cnnn3)cc2)C1 (stereo not drawn) | i | i | i | 7.99* | i | i | i | i | i
COc1ccc(-c2cn[nH]c2-c2ccc(OC)cc2O)cc1 | i | i | i | 16.4* | i | 12.4%* | i | i | i
O=C(Nc1ccc(Br)cc1)C1OCCc2ccccc21 (stereo not drawn) | i | i | i | 10.7* | i | i | i | i | i
O=C(NCc1ccccc1)c1ccc2c(=O)n3c(nc2c1)CCCCC3 | i | i | i | i | i | . | . | . | .
C#CCN(C(=O)c1cc(COc2cccc(C(F)(F)F)c2)on1)C1CCCCC1 | i | i | i | i | i | . | . | . | .
CCC(=O)N1CCN(c2ccnc3cc(Cl)ccc23)CC1 | i | i | i | i | i | . | . | . | .
CN(C)C(=O)c1cc(C(=O)c2ccc(C(F)(F)F)cc2)c[nH]1 | i | i | i | i | i | . | . | . | .
COc1cc(/C=C(/C#N)C(=O)NCc2ccccc2)cc(OC)c1OC | i | i | i | 35.5* | i | i | i | i | i
Cc1ccnc2c(N3C(=O)C4C5C=CC(C5)C4(C)C3=O)cccc12 (stereo not drawn) | i | i | i | i | i | . | . | . | .
COC(=O)[C@H](Cc1ccccc1)NC(=O)NCc1ccc(C)cc1 | i | i | i | i | i | . | . | . | .
Cc1sc2ncnc(N3CCCCC3)c2c1C | i | i | i | 6.81* | i | i | i | i | i
Cc1cccc(NC(=O)c2ccc3c(Cl)c4c(nc3c2)CCCC4)n1 | i | i | i | 20.1* | i | i | i | i | i
O=C(c1ccc(Cn2c(=O)[nH]c3ccccc3c2=O)cc1)N1CCN(c2ccccn2)CC1 | i | i | i | i | i | . | . | . | .
COc1cccc(-c2nn(-c3ccccc3)cc2CO)c1 | i | i | i | 11.7* | i | i | i | i | i
N#Cc1c(-c2ccccc2)cc(-c2ccccc2)nc1SCC(=O)NCC(=O)O | i | i | i | 19.3* | i | i | i | i | i
CCC(C(=O)OCC(=O)Nc1cccc(C(C)=O)c1)c1ccccc1 (stereo not drawn) | i | i | i | i | i | . | . | . | .
COC(=O)c1ccc(NS(=O)(=O)c2ccccc2)o1 | i | i | i | i | i | . | . | . | .
Cc1cc(C)n(CCN(C)C(=O)C2CCC(=O)N(CCN3CCOCC3)C2)n1 (stereo not drawn) | i | i | i | i | i | . | . | . | .
O=C(NC(=S)NCCc1ccccc1)C1CCCCC1 | i | i | i | i | i | . | . | . | .
CCCOc1ccc([N+](=O)[O-])c(N)c1 | i | i | i | i | i | . | . | . | .
O=C(Cc1cccs1)N1CCCC(c2nc3c(nnn3Cc3ccc(F)cc3)c(=O)[nH]2)C1 (stereo not drawn) | i | i | i | i | i | . | . | . | .
O=C(CC(Nc1ccc(F)cc1)c1ccccc1)c1ccccc1 (stereo not drawn) | i | i | i | i | i | . | . | . | .
COc1ccccc1CN1C(=O)c2ccccc2C1C(=O)NC1CCC(C)CC1 (stereo not drawn) | i | i | i | 9.8* | i | i | i | i | i
O=C(NCCc1ccccc1)C(=O)c1c(-c2ccccc2)[nH]c2ccccc12 | i | i | i | 11.4* | i | i | i | i | i
COc1ccc(-c2[nH]ncc2-c2ccc(Cl)cc2)c(O)c1 | i | i | i | 6.71* | i | 26.6%* | i | i | i
SMILES | RGS4 pot | RGS4 block | MrgX1 antagonist | MrgX1 allo act | MrgX1 ag | MrgX1 PAM conf | HEK293 Ca flux | HEK293 Ca counter | HEK293 Ca cntr2
CN(c1ccc(C(=O)Nc2ccc(Cl)cn2)cc1)S(=O)(=O)c1ccccc1 | i | i | i | 9.73* | i | i | i | i | i
Cc1ccccc1Nc1nc(N)nc(CN2CCN(Cc3ccc4c(c3)OCO4)CC2)n1 | i | i | i | 8.04* | i | i | i | i | i
O=C(c1cccc(C(F)(F)F)c1)C1CCCN(C(=O)CCn2cnnn2)C1 (stereo not drawn) | i | i | i | i | i | . | . | . | .
CCCCCCn1c(C(C)NC(=O)c2ccco2)nc2ccccc21 (stereo not drawn) | i | i | i | 17.8* | i | i | i | i | i
Cc1c(C(=O)N2CCOCC2)c(S(=O)(=O)N2CCN(c3ccc(Cl)cc3)CC2)c(C)n1C | i | i | i | i | i | . | . | . | .
O=C(NC(=S)Nc1cc(S(=O)(=O)N2CCOCC2)ccc1N1CCOCC1)C1CCCC1 | i | i | i | 7.06* | i | 6.4%* | i | i | i
Cc1sc2ncnc(N3CCCCC3C)c2c1C (stereo not drawn) | i | i | i | 12.5* | i | 6.3%* | i | i | i
Cc1cccc(N(C)C(=O)c2cnn(-c3ccccc3)c2C)c1 | i | i | i | 12.6* | i | i | i | i | i
Cc1c(NC(=O)CSc2ncccn2)c(=O)n(-c2ccccc2)n1C | i | i | i | i | i | . | . | . | .
Cc1nn(C)c(C(=O)NC2C3CC4CC(C3)CC2C4)c1Cl (stereo not drawn) | i | i | i | 12.9* | i | i | i | i | i
CCC1C(=NO)C(CC)C(c2ccccc2)NC1c1ccccc1 (stereo not drawn) | i | i | i | 23.2* | i | i | i | i | i
Cn1c(=O)c2c(nc(CN3CCc4ccccc4C3)n2Cc2ccccc2F)n(C)c1=O | i | i | i | 24.5* | i | 38.0%* | i | i | i
CC(=O)c1cccc(NC(=O)Cn2cnc(S(=O)(=O)N3CCOCC3)c2)c1 | i | i | i | i | i | . | . | . | .
CC1CC(C)CN(C(=O)CCn2c(=O)oc3ccccc32)C1 (stereo not drawn) | i | i | i | i | i | . | . | . | .
Cc1ccc(N2C(=O)N3[C@H]4c5ccccc5OC[C@@H]4[C@@H](c4ccccc4)[C@@]3(C)C2=O)cc1 | i | i | i | i | i | . | . | . | .
CCN(CC)S(=O)(=O)c1cc(C(=O)Nc2ccc(Cl)cn2)ccc1C | i | i | i | 19.5* | i | 11.6%* | i | i | i

Compound activity from PubChem BioAssay.
